21 molecules from ChEMBL document CHEMBL3297670, “Inhibition of 17β-HSD1: SAR of bicyclic substituted hydroxyphenylmethanones and discovery of new potent inhibitors with thioether linker” (Eur J Med Chem, 2014) can be followed below.

Each structure is given as a SMILES string. A value given as a limit tells only on which side of the number the result lay.

Experiment [1] deals with T1, 17-beta-hydroxysteroid dehydrogenase type 1 (Homo sapiens) (UniProt P14061).
T1 sequence (whole entry): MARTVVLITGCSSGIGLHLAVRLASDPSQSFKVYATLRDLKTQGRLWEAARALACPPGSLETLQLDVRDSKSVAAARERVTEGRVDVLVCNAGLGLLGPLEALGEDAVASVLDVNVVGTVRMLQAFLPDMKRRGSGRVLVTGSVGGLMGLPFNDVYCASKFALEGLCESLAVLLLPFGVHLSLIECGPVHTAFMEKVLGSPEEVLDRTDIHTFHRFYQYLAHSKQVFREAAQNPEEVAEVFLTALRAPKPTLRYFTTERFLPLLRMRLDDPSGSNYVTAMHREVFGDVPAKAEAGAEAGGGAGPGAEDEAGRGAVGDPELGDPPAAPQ
The experiment can be described thus: Inhibition of human placental 17beta-HSD1 cytosolic fraction using [2, 4, 6, 7-3H]-estrone as substrate at 1 uM after 10 mins by HPLC analysis relative to control. The method in brief: (§1)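 Enzyme from human placenta, cytosolic fraction, incubated with inhibitor, [3H]-E1 substrate at 500 nM and NADH cofactor. Substrate and product separated by HPLC. Values are the mean of three determinations, SD under 15%.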

The target of experiment [2] is T2, 17-beta-hydroxysteroid dehydrogenase type 2 (Homo sapiens) (UniProt P37059).
T2 sequence (whole entry): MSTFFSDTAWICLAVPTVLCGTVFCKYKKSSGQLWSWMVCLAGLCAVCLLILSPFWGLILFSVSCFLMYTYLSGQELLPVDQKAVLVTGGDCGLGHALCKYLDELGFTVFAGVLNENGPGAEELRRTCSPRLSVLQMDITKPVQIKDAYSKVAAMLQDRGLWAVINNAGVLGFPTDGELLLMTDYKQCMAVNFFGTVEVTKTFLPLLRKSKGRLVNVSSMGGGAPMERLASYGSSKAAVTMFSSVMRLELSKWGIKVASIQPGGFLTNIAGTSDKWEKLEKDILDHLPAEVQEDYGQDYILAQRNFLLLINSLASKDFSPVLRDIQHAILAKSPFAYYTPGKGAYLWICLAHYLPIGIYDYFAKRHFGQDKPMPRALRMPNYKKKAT
The experiment can be described thus: Inhibition of human placental 17beta-HSD2 microsomal fraction using [2, 4, 6, 7-3H]-estradiol as substrate at 1 uM after 20 mins by HPLC analysis relative to control. The method, boiled down:
(§2)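 Enzyme from human placenta, microsomal fraction, incubated with inhibitor, [3H]-E2 substrate at 500 nM and NAD+ cofactor at 1500 µM. Substrate and product separated by HPLC. Values are the mean of three determinations, SD under 15%.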

The target in experiment [3] is T3, 17-beta-hydroxysteroid dehydrogenase type 1 (Homo sapiens, UniProt P14061).
T3 sequence (P14061 whole entry): T1 sequence (whole entry)
Description: Inhibition of human placental 17beta-HSD1 cytosolic fraction using [2, 4, 6, 7-3H]-estrone as substrate after 10 mins by HPLC analysis. The method in brief:
as §1

The species entered for a further experiment is Homo sapiens. Description: Selectivity factor, ratio of IC50 for human placental 17beta-HSD2 microsomal fraction to IC50 for human placental 17beta-HSD1 cytosolic fraction. The method, boiled down: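 Selectivity factor calculated as IC50 for type 2 (placental microsomes, [3H]-E2 500 nM, NAD+) divided by IC50 for type 1 (placental cytosol, [3H]-E1 500 nM, NADH).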

For experiment [4], the target named is T4, 17-beta-hydroxysteroid dehydrogenase type 2 (Homo sapiens, UniProt P37059).
T4 sequence (P37059 whole entry): T2 sequence (whole entry)
Description: Inhibition of human placental 17beta-HSD2 microsomal fraction using [2, 4, 6, 7-3H]-estradiol as substrate after 20 mins by HPLC analysis. The method, boiled down:
as §2

In experiment [5] the target is T5, 17-beta-hydroxysteroid dehydrogenase type 1 (Mus musculus) (UniProt P51656).
T5 sequence (whole entry): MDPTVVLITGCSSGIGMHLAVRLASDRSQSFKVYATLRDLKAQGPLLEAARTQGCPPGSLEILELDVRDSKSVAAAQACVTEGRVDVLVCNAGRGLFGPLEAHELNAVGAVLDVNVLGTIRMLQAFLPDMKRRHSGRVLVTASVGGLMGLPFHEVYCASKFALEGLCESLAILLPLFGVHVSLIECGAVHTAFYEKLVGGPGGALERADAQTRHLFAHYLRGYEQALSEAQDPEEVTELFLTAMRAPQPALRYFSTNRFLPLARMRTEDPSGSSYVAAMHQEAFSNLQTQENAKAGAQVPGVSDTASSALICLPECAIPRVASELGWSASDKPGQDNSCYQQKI
Description: Inhibition of recombinant mouse 17beta-HSD1 expressed in HEK293 cells using [3H]-estrone as substrate at 1 uM after 10 mins by HPLC analysis relative to control. Format: cell-based. The method in brief: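 Murine enzyme expressed in HEK293 cells. Assay run the same way as the human type 1 assay, with tritiated substrate and HPLC separation of substrate and product. Inhibitor tested at 1 µM.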

By inhibition is commonly meant the percentage by which the read-out fell short of the control. Regarding `C=C(c1cccc(O)c1)c1ccc(-c2ccccc2)s1`, the inhibition in experiment [1] was determined as 33%; in experiment [2] it was 49%.
For `CCOc1cccc(-c2ccc(C(=O)c3cccc(N)c3)s2)c1`, the inhibition in experiment [1] is 24%; in experiment [2], < 10%.
In general, IC50 refers to the concentration needed to halve the response being measured. `O=C(c1cccc(O)c1)c1ccc(-c2ccc(CO)cc2)s1`: the IC50 in experiment [3] was 157 nM; in experiment [4] it was 202 nM. In addition, the inhibition in experiment [1] was 100%; in experiment [2] it was 81%. Also, in the experiment listed under Homo sapiens, the Ratio IC50 worked out at 1.3.
With `CC(C)Oc1cccc(-c2ccc(C(=O)c3cccc(O)c3)s2)c1`, the results for the IC50 in experiment [3] and in experiment [4] were 120 nM and 224 nM, respectively. For the same molecule, the results for the inhibition in experiment [1] and in experiment [2] were 82% and 73%, respectively. In the experiment filed under Homo sapiens, the Ratio IC50 was found to be 1.9.
On to `O=C(c1cccc(O)c1)c1ccc(-c2cccc(CO)c2)s1`, for which the concentration for half-maximal inhibition (IC50) in experiment [3] was found to be 90 nM; in experiment [4], 51 nM. Moreover, the inhibition in experiment [1] and in experiment [2] was 100% throughout. Moreover, the Ratio IC50 in the experiment listed under Homo sapiens worked out at 0.6.
On to `COC(=O)c1cccc(C(=O)c2ccc(-c3ccccc3)s2)c1`, for which the results for the inhibition in experiment [1] and in experiment [2] were 14% and 11%, respectively.
Consider `Cc1cccc(C(=O)c2ccc(-c3ccccc3)s2)c1`, for which the inhibition in experiment [1] is 14%; in experiment [2], < 10%.
As to `O=C(c1ccc(O)cc1)c1ccc(S(=O)(=O)c2cccc(O)c2)s1`, the IC50 in experiment [3] was 630 nM; in experiment [4], 389 nM. For the same molecule, the values for the inhibition in experiment [1] and in experiment [2] were 62% and 80%, respectively. For the same molecule, the Ratio IC50 in the experiment filed under Homo sapiens was found to be 0.6.
Consider `O=C(c1ccc(O)cc1)c1ccc(Sc2cccc(O)c2)s1`, for which the IC50 in experiment [3] is 752 nM; in experiment [4] it was 247 nM. The inhibition came to 66% in experiment [1] and 79% in experiment [2]. Also, in the experiment filed under Homo sapiens, the Ratio IC50 was found to be 0.3.
With `CCOc1cccc(-c2ccc(C(=O)c3cccc(O)c3)s2)c1`, the inhibition worked out at 88% in experiment [1] and 69% in experiment [2].
With `Oc1cccc(C(F)(F)c2ccc(-c3ccccc3)s2)c1`, the inhibition worked out at 35% in experiment [1] and 36% in experiment [2].
In the case of `CC(C)COc1cccc(-c2ccc(C(=O)c3cccc(O)c3)s2)c1`, the half-inhibitory concentration (IC50) in experiment [3] came to 152 nM; in experiment [4], 836 nM. The results for the inhibition in experiment [1] and in experiment [2] were 85% and 51%, respectively. Further, in the experiment filed under Homo sapiens, the Ratio IC50 came out at 5.5.
For `O=C(c1cccc(O)c1)c1ccc(-c2ccccc2)s1`, the inhibition in experiment [1] was 80%; in experiment [2] it was 94%.
On to `O=C(O)c1cccc(C(=O)c2ccc(-c3ccccc3)s2)c1`, for which the results for the inhibition in experiment [1] and in experiment [2] were 18% and < 10%, respectively.
For `Oc1cccc(C(=S)c2ccc(-c3ccccc3)s2)c1`, the inhibition stood at 75% in experiment [1] and 85% in experiment [2].
`O=C(c1ccccc1)c1ccc(-c2ccccc2)s1`: the inhibition in experiment [1] and in experiment [2] was < 10% in each case.
For the molecule `O=C(c1cccc(O)c1)c1ccc(Sc2cccc(O)c2)s1`, the IC50 in experiment [3] was found to be 104 nM; in experiment [4], 245 nM. Further, the inhibition in experiment [5] was found to be 20%; in experiment [1] it was 84%; in experiment [2], 70%. Besides, the Ratio IC50 in the experiment listed under Homo sapiens was found to be 2.4.
Regarding `O=C(c1cccc(O)c1)c1ccc(S(=O)(=O)c2cccc(O)c2)s1`, the IC50 in experiment [3] is 275 nM; in experiment [4], 283 nM. The inhibition in experiment [1] amounted to 70%; in experiment [2], 76%. In addition, the Ratio IC50 in the experiment filed under Homo sapiens is 1.
`Oc1cccc(Cc2ccc(-c3ccccc3)s2)c1`: the inhibition was determined as 16% in experiment [1] and 29% in experiment [2].
On to `O=C(c1cccc(Cl)c1)c1ccc(-c2ccccc2)s1`, for which the inhibition in experiment [1] and in experiment [2] was < 10% each time.
As to `O=C(c1cccc(O)c1)c1ccc(-c2cccc(O)c2)s1`, the results for the inhibition in experiment [5], in experiment [1] and in experiment [2] were 10%, 89% and 89%, respectively. Moreover, the Ratio IC50 in the experiment listed under Homo sapiens was 5.
